In data set [1] the target is Epidermal growth factor receptor (Homo sapiens) (UniProt P00533). The data set is described as follows: Inhibition of EGFR (unknown origin) assessed as residual activity at 50 uM relative to control. The procedure, abridged: (§1)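 Selectivity profiling against a panel of 44 human kinases. For each kinase, ATP was set to that kinase's Km. Values are residual activity in duplicate assays.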

Data set [2] addresses Ephrin type-A receptor 4 (Homo sapiens) (UniProt P54764). The data set is described as follows: Inhibition of EPHA4 (unknown origin) assessed as residual activity at 50 uM relative to control. Summed up: as §1
Data set [3] addresses Serine/threonine-protein kinase pim-1 (Homo sapiens) (UniProt P11309). Kind of data set: Inhibition of PIM1 (unknown origin) assessed as residual activity at 50 uM relative to control. Summed up:
as §1

In data set [4] the target is Muscle, skeletal receptor tyrosine-protein kinase (Homo sapiens) (UniProt O15146). The data set is described as follows: Inhibition of MUSK (unknown origin) assessed as residual activity at 50 uM relative to control. The procedure, abridged: as §1
The target of data set [5] is Platelet-derived growth factor receptor alpha (Homo sapiens) (UniProt P16234). Kind of data set: Inhibition of PDGFRalpha (unknown origin) assessed as residual activity at 50 uM relative to control. Summed up: as §1
Data set [6] addresses Glycogen synthase kinase-3 beta (Homo sapiens) (UniProt P49841). Kind of data set: Inhibition of GSK3beta (unknown origin) assessed as residual activity at 50 uM relative to control. The procedure, abridged: as §1
The target in data set [7] is Homeodomain-interacting protein kinase 2 (Homo sapiens) (UniProt Q9H2X6). Kind of data set: Inhibition of HIPK2 (unknown origin) assessed as residual activity at 50 uM relative to control. The procedure, abridged: as §1
In data set [8] the target is Protein kinase C alpha type (Homo sapiens) (UniProt P17252). Kind of data set: Inhibition of PKCalpha (unknown origin) assessed as residual activity at 50 uM relative to control. The procedure, abridged: (§2)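 Profiling panel of 44 human kinases. ATP set to each kinase's Km. Run in duplicate; duplicates within 15–17% of each other.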
Data set [9] deals with Mast/stem cell growth factor receptor Kit (Homo sapiens) (UniProt P10721). Kind of data set: Inhibition of cKIT (unknown origin) assessed as residual activity at 50 uM relative to control. Summed up: as §2
In data set [10] the target is Cyclin-dependent kinase 1/cyclin B1 (Homo sapiens) (UniProt P06493+P14635). The data set is described as follows: Inhibition of CDK1/cyclin B (unknown origin) assessed as residual activity at 50 uM relative to control. It counts as protein-complex assay. Summed up: as §1
The target in data set [11] is Serine/threonine-protein kinase Chk2 (Homo sapiens) (UniProt O96017). The data set is described as follows: Inhibition of CHK2 (unknown origin) assessed as residual activity at 50 uM relative to control. Summed up: as §1
The target of data set [12] is Homeodomain-interacting protein kinase 3 (Homo sapiens) (UniProt Q9H422). The data set is described as follows: Inhibition of HIPK3 (unknown origin) assessed as residual activity at 50 uM relative to control. Summed up: as §1
Data set [13] deals with Rho-associated protein kinase 1 (Homo sapiens) (UniProt Q13464). The data set is described as follows: Inhibition of ROCK1 (unknown origin) assessed as residual activity at 50 uM relative to control. The procedure, abridged:
as §2

Data set [14] concerns the target Cyclin-dependent kinase 2/cyclin E1 (Homo sapiens) (UniProt P24864+P24941). Kind of data set: Inhibition of CDK2/cyclin E (unknown origin) assessed as residual activity at 50 uM relative to control. Type of data set: protein-complex assay. The procedure, abridged:
as §1

Data set [15] addresses Dual specificity mitogen-activated protein kinase kinase 1 (Homo sapiens) (UniProt Q02750). The data set is described as follows: Inhibition of MEK1 (unknown origin) assessed as residual activity at 50 uM relative to control. The procedure, abridged: as §1
The target in data set [16] is Tyrosine-protein kinase ABL1 (Homo sapiens) (UniProt P00519). The data set is described as follows: Inhibition of ABL (unknown origin) assessed as residual activity at 50 uM relative to control. Summed up: as §1
Data set [17] concerns the target Tyrosine-protein kinase JAK2 (Homo sapiens) (UniProt O60674). The data set is described as follows: Inhibition of JAK2 (unknown origin) assessed as residual activity at 50 uM relative to control. Summed up: as §1
For data set [18], the target named is Casein kinase I isoform gamma-1 (Homo sapiens) (UniProt Q9HCP0). The data set is described as follows: Inhibition of CK1gamma1 (unknown origin) assessed as residual activity at 50 uM relative to control. The procedure, abridged: as §1
The target in data set [19] is Activin receptor type-1 (Homo sapiens) (UniProt Q04771). Kind of data set: Inhibition of ALK2 (unknown origin) assessed as residual activity at 50 uM relative to control. Summed up: as §1
The target of data set [20] is Dual specificity protein kinase CLK4 (Homo sapiens) (UniProt Q9HAZ1). The data set is described as follows: Inhibition of CLK4 (unknown origin) assessed as residual activity at 50 uM relative to control. The procedure, abridged: as §1
Data set [21] addresses Myosin light chain kinase 2, skeletal/cardiac muscle (Homo sapiens) (UniProt Q9H1R3). The data set is described as follows: Inhibition of MLCK2 (unknown origin) assessed as residual activity at 50 uM relative to control. The procedure, abridged:
as §1

Data set [22] addresses Serine/threonine-protein kinase haspin (Homo sapiens) (UniProt Q8TF76). The data set is described as follows: Inhibition of haspin (unknown origin) assessed as residual activity at 50 uM relative to control. The procedure, abridged: as §2
Data set [23] deals with Dual specificity protein kinase CLK2 (Homo sapiens) (UniProt P49760). The data set is described as follows: Inhibition of CLK2 (unknown origin) assessed as residual activity at 50 uM relative to control. Summed up: as §1
For data set [24], the target named is Serine/threonine-protein kinase TBK1 (Homo sapiens) (UniProt Q9UHD2). Kind of data set: Inhibition of TBK1 (unknown origin) assessed as residual activity at 50 uM relative to control. The procedure, abridged:
as §2

The target in data set [25] is Dual specificity tyrosine-phosphorylation-regulated kinase 1A (Homo sapiens) (UniProt Q13627). Kind of data set: Inhibition of DYRK1A (unknown origin) assessed as residual activity at 50 uM relative to control. Summed up:
as §1

The target of data set [26] is Dual specificity protein kinase CLK1 (Homo sapiens) (UniProt P49759). The data set is described as follows: Inhibition of CLK1 (unknown origin) assessed as residual activity at 50 uM relative to control. Summed up: as §1
Data set [27] deals with Dual specificity protein kinase CLK3 (Homo sapiens) (UniProt P49761). The data set is described as follows: Inhibition of CLK3 (unknown origin) assessed as residual activity at 50 uM relative to control. The procedure, abridged:
as §1

Data set [28] deals with Receptor-interacting serine/threonine-protein kinase 2 (Homo sapiens) (UniProt O43353). The data set is described as follows: Inhibition of RIPK2 (unknown origin) assessed as residual activity at 50 uM relative to control. The procedure, abridged:
as §2

Data set [29] concerns the target MAP kinase-interacting serine/threonine-protein kinase 1 (Homo sapiens) (UniProt Q9BUB5). Kind of data set: Inhibition of MNK1 (unknown origin) assessed as residual activity at 50 uM relative to control. Summed up:
as §1

The target of data set [30] is Death-associated protein kinase 3 (Homo sapiens) (UniProt O43293). Kind of data set: Inhibition of DAPK3 (unknown origin) assessed as residual activity at 50 uM relative to control. The procedure, abridged: as §1
The target in data set [31] is T1, Casein kinase II subunit alpha (Homo sapiens, UniProt P68400). Kind of data set: Inhibition of recombinant human GST-tagged CK2alpha at 10 uM in presence of ATP by radiometric kinase assay relative to control. The procedure, abridged: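 Radiometric assay of CK2α with 100 μM ATP. Single-concentration percent inhibition at 10 μM relative to control. Values are the mean of ≥2 experiments.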
Target sequence in this assay (P68400 whole entry, looked up): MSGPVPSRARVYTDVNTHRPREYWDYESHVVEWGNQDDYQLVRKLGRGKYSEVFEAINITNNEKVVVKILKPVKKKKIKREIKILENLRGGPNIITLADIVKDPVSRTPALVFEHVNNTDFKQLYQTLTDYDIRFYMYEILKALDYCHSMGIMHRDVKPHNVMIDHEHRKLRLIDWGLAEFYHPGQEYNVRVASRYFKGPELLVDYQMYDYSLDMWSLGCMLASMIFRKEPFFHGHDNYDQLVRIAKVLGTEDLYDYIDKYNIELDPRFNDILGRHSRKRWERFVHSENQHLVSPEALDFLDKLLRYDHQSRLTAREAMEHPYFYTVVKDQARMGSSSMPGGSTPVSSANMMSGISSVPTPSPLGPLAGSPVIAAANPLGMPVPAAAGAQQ

Data set [32] is described as follows: Solubility of the compound in water. Type of data set: physicochemical. The settings on record: buffer.
Data set [33] concerns the target T1, Casein kinase II subunit alpha. The data set is described as follows: Inhibition of recombinant human GST-tagged CK2alpha in presence of ATP by radiometric kinase assay.
Target sequence in this assay (P68400 whole entry): as the sequence (P68400 whole entry, looked up) above
Data set [34] has the same target. Kind of data set: Mixed-type inhibition of recombinant human GST-tagged CK2alpha in presence of ATP by Lineweaver-Burk plot analysis.
Target sequence in this assay (P68400 whole entry): as the sequence (P68400 whole entry, looked up) above
Data set [35] shares this target. Kind of data set: Non-ATP competitive binding affinity to GST-tagged CK2alpha (unknown origin) assessed as melting temperature at 50 uM by temperature-dependent circular dichroism (reference value: […] degC).
Target sequence in this assay (P68400 whole entry, looked up): as above
For data set [36] the target is unchanged. Kind of data set: Binding affinity to CK2alpha (unknown origin) at 500 uM in presence of kinase inhibitor CX-4945 by STD-based NMR spectroscopy. Summed up: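 STD NMR at 600 MHz and 293 K in PBS pH 7.3 with 10 mM NaCl, 2 mM MgCl2 and 10% D2O. […] On-resonance protein saturation was at 0.6 ppm for 2 s. STD factors were normalized so the highest STD factor is 100%.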
Target sequence in this assay (P68400 whole entry, looked up): as above

Data set [37] has the same target. Kind of data set: Competitive binding affinity to CK2alpha (1 to 335 residues) (unknown origin) at 10 uM in presence of IP6 by nESI-MS analysis. Summed up:
(§3)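 Native nESI-MS of CK2α residues 1–335 (10 μM) after buffer exchange into 0.50 M ammonium acetate pH 8.5 with 5% (v/v) DMSO. […] Capillary was 1.6–2.0 kV, cone 30–90 V, collision 10 V, source 20 °C; CsI calibration. Ligand binding was read from the charge-state spectra.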
Target sequence in this assay (P68400 whole entry, looked up): as above

The target is the same in data set [38]. The data set is described as follows: Competitive binding affinity to CK2alpha (1 to 335 residues) (unknown origin) at 10 uM by native mass spectrometry. The procedure, abridged: as §3
Target sequence in this assay (P68400 whole entry, looked up): as above
Data set [39] has the same target. Kind of data set: Competitive binding affinity to CK2alpha (1 to 335 residues) (unknown origin) at 10 uM in presence of IP6 by native mass spectrometry. Summed up: as §3
Target sequence in this assay (P68400 whole entry, looked up): as above
Data set [40] has the same target. The data set is described as follows: Competitive binding affinity to CK2alpha (1 to 335 residues) (unknown origin) at 10 uM in presence of IP6 by nESI-MS analysis.
The target in data set [41] is Casein kinase II alpha/beta (Homo sapiens) (UniProt P67870+P68400). The data set is described as follows: Inhibition of recombinant human GST-tagged CK2alpha2/CK2beta2 at 15 uM in presence of ATP by radiometric kinase assay. Type of data set: protein-complex assay.
In data set [42] the target is T1, Casein kinase II subunit alpha. The data set is described as follows: Inhibition of recombinant human GST-tagged CK2alpha at 15 uM in presence of varying ATP levels by radiometric kinase assay.
Data set [43] has the same target. Kind of data set: Inhibition of recombinant human GST-tagged CK2alpha at 15 uM in presence of varying substrate levels by radiometric kinase assay.

Calls of active or inactive are those of the source. No cut-off for these calls is given here.

Sequence of Rho-associated protein kinase 1 (Homo sapiens) (Q13464 2-1354 limits assumed): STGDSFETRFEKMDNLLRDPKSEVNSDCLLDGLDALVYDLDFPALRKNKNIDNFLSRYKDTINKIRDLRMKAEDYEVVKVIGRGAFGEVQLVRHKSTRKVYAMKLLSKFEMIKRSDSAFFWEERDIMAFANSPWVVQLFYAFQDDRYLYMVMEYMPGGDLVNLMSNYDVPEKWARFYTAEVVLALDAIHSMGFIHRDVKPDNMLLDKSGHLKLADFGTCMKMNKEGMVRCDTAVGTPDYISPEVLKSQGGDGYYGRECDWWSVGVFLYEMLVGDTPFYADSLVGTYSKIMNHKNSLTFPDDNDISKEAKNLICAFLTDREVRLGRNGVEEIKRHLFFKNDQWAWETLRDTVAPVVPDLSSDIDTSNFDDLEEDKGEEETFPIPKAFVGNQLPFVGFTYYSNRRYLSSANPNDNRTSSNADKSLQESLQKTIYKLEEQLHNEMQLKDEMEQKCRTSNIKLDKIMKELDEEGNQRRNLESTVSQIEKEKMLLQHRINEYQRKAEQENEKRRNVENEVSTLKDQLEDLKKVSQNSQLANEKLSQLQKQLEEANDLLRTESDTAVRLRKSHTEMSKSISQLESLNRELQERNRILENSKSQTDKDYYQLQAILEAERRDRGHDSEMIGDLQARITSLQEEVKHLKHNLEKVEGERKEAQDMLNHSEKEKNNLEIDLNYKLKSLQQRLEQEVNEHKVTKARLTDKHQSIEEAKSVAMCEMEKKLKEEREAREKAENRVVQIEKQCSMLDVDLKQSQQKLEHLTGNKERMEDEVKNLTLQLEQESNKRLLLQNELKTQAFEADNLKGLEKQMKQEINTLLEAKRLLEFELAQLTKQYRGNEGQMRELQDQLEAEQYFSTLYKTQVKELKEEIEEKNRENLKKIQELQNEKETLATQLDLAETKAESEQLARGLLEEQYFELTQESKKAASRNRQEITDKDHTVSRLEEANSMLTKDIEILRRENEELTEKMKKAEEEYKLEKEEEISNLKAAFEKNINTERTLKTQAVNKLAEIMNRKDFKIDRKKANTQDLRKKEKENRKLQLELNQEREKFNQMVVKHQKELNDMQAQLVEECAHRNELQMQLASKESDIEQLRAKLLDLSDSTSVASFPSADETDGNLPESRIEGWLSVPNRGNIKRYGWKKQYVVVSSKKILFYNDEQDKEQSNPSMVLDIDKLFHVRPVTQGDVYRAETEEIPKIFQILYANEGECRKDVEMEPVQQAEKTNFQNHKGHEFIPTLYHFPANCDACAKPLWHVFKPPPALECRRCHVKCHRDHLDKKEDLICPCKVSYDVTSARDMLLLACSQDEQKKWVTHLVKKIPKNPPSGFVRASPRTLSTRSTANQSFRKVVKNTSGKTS
Sequence of Myosin light chain kinase 2, skeletal/cardiac muscle (Homo sapiens) (Q9H1R3 whole entry): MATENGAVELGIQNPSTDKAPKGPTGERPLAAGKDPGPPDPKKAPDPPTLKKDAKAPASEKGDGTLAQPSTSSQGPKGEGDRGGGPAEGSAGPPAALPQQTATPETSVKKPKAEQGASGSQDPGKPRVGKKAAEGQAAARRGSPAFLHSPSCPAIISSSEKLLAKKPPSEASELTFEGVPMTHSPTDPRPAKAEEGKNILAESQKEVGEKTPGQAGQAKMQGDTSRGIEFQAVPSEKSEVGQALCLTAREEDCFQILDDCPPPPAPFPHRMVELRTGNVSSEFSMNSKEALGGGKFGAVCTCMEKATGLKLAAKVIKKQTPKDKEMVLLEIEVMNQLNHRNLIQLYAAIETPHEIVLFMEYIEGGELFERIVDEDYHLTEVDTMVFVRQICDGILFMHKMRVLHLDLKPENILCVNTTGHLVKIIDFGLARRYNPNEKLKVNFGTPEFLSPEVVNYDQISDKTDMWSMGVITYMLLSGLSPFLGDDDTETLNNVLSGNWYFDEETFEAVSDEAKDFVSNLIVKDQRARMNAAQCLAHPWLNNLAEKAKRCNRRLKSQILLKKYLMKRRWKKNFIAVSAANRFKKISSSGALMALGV
Sequence of Serine/threonine-protein kinase TBK1 (Homo sapiens) (Q9UHD2 whole entry): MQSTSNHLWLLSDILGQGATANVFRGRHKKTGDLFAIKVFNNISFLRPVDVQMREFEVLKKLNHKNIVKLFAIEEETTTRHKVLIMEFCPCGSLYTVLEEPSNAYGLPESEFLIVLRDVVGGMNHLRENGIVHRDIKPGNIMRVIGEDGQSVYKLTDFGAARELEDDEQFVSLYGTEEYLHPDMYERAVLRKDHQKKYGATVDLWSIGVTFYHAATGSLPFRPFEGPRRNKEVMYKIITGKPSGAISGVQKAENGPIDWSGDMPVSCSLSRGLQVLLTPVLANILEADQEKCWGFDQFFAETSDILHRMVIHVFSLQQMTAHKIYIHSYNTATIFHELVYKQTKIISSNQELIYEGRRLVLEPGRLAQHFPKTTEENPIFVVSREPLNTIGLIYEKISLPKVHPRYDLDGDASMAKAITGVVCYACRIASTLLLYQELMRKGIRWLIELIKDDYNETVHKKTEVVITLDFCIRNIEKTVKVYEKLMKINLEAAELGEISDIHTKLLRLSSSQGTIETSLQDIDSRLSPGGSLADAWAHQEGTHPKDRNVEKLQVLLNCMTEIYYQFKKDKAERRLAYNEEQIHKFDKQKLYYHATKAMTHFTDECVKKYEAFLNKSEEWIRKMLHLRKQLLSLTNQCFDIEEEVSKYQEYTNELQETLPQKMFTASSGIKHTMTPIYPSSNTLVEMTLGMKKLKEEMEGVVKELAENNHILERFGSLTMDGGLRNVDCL
Sequence of Cyclin-dependent kinase 1/cyclin B1 (Homo sapiens) (P06493 whole entry, looked up): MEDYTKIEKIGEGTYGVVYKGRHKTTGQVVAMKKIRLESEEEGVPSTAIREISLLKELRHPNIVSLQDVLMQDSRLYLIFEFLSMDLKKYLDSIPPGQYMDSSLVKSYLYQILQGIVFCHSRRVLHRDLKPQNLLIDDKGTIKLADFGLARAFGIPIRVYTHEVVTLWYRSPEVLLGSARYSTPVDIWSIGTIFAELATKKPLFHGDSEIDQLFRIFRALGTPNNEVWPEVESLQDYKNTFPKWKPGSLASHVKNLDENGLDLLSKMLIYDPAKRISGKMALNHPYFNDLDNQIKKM
Sequence of Cyclin-dependent kinase 1/cyclin B1 (Homo sapiens) (P14635 whole entry, looked up): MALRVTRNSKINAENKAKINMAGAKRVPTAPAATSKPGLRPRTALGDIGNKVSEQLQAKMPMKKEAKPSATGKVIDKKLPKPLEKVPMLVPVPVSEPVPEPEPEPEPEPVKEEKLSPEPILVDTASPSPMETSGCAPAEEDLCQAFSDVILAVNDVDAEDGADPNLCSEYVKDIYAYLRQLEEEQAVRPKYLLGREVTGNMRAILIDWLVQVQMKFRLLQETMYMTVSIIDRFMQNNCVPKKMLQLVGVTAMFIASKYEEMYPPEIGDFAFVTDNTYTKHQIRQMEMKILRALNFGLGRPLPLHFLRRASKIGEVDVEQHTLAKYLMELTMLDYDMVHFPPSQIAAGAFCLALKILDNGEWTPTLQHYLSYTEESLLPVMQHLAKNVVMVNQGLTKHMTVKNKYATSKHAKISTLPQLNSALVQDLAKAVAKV
Sequence of Activin receptor type-1 (Homo sapiens) (Q04771 whole entry): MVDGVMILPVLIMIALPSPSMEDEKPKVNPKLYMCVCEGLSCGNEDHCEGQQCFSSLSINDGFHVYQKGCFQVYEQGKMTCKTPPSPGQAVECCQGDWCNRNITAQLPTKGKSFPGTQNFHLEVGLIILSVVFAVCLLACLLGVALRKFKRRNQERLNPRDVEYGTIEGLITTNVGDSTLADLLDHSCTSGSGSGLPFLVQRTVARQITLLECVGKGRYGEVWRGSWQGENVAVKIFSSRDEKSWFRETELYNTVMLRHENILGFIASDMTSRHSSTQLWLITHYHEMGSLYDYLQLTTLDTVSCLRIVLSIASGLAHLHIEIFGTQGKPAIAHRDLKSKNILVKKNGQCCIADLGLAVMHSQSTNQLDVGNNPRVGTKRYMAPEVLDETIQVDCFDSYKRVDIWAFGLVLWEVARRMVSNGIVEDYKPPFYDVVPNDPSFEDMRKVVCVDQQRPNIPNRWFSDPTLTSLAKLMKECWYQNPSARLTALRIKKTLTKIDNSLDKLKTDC

`O=C(O)c1ccc(Nc2nc(-c3cccc(Br)c3)cs2)cc1`: the Activity in data set [1] was determined as 106%; in data set [2], 27%; in [3], 57%; in data set [4], 90%; in data set [5] it was 102%; in data set [6] it was 29%. For the same molecule, the Activity is 57% in [7]; 92% in [8]; 116% in [9]; 78% in data set [10]; 72% in [11]; 82% in data set [12]. The Activity is 107% in [13]; 107% in data set [14]; 95% in data set [15]; 69% in data set [16]; 98% in data set [17]; 31% in [18]. The Activity amounted to 34% in data set [19]; 39% in [20]; 39% in data set [21]; 55% in [22]; 67% in data set [23]; 75% in data set [24]. Besides, the Activity in data set [25] was found to be 79%; in data set [26] it was 80%; in [27], 86%; in data set [28] it was 86%; in [29] it was 101%; in [30], 104%.
The inhibition is the relative decrease from the control value, in per cent. Turning to `COC(=O)c1ccc(Nc2nc(-c3cccc([N+](=O)[O-])c3)cs2)cc1`, the inhibition in data set [31] was determined as 9%.
Turning to `O=C(O)c1ccc(Nc2nc(-c3ccccn3)cs2)cc1`, the solubility result in data set [32] was “Soluble”.
As a reminder, the IC50 is the concentration that gives 50% inhibition. As usually defined, the Ki is a measure of affinity in units of concentration, obtained from inhibition or displacement. As to `O=C(O)c1ccc(Nc2nc(-c3ccccc3)cs2)cc1`, the IC50 in data set [33] came out at 9 µM. In addition, the Ki in data set [34] came out at 1.1 µM. The Tm in [35] is 50.3 °C. In addition, the solubility result in data set [32] was “Soluble”. Further, the result in [36], in [37], in data set [38] and in data set [40] was Active. The outcome in data set [39] was inactive.
In the case of `O=C(O)c1ccc(Nc2nccs2)cc1`, the inhibition in data set [31] came out at 0%.
For `O=[N+]([O-])c1cccc(-c2csc(Nc3ccccc3)n2)c1`, the inhibition in [31] was 27%.
Regarding `O=C(O)c1cccc(Nc2nc(-c3cccc([N+](=O)[O-])c3)cs2)c1`, the IC50 in data set [33] turned out to be 27.7 µM. Besides, the inhibition entry in data set [41], in data set [42] and in [43] was “Active” throughout.

The record behind these values is ChEMBL document CHEMBL4411337, “2-Aminothiazole Derivatives as Selective Allosteric Modulators of the Protein Kinase CK2. 1. Identification of an Allosteric Binding Site” (J Med Chem, 2019).
